For orientation: T/C means the ratio of treated to control.

Experiment [1] relates to L1210. Put plainly: Antitumor activity was determined against the ip implanted L1210 leukemia in mice by range in survival days at 80 mg/kg (treatment of 1-5qd schedule) dosage; Range is 21-30. The experiment is classed as functional, Mus musculus. To be noted: route intraperitoneal. In short, it runs like this:
(§1)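 DBA/2J mice, 23-28 g, in groups of 6, were inoculated ip with 1×10^6 L1210 cells on day 0. Dosing was ip starting 24 h later on the stated daily schedules. Conjugates were given as sonicated solutions and reference prodrugs as suspensions in 0.9% NaCl with 0.5% Tween-80. Mice were observed daily until death or 45 days. Median survival T/C was calculated from survivors per NCI protocols.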

Experiment [2] concerns L1210. In words: Antitumor activity was determined against the ic implanted L1210 lymphoid leukemia in mice by range in survival days at 167 mg/kg (treatment of 1, 5, 9qd schedule) dosage; Range is 14-22. In kind it is functional, Mus musculus.
For experiment [3], the system named is L1210. In words: Antitumor activity against ic implanted L1210 lymphoid leukemia in mice expressed as active dose range (1-5qd treatment schedule) required to produce increase in life span by >25% was determined; Range is 40-100. The experiment is classed as functional, Mus musculus. In short, it runs like this: (§2)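 DBA/2J mice, groups of 6 (26-32 g), got 1 × 10^5 L1210 cells ic on day 0. Dosing was ip starting 24 h later, as a sonicated solution or suspension in 0.9% NaCl with 0.5% Tween-80, over a wide dose range. Mice were followed daily until death. Median survival T/C was taken from survivors per NCI protocols, and ILS = (T/C − 1) × 100. Active range means doses giving ILS ≥25%; optimal dose means greatest ILS.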

Experiment [4] relates to L1210. In words: Antitumor activity was determined against the ip implanted L1210 leukemia in mice by percent median survival rate (treated/control) at 80 mg/kg (treatment of 1-5qd schedule) dosage; 25.5/7.0. In kind it is functional, Mus musculus. The following applies: route intraperitoneal. In short, it runs like this: as §1
The test system of experiment [5] is P388. Put plainly: Antitumor activity was determined against the ip implanted P388 leukemia in mice by 45-day survivors in mice at 300 mg/kg (treatment of 1qd schedule) dosage. The following applies: route intraperitoneal.
The subject of the next experiment is L1210 (mouse). Put plainly: Antitumor activity was determined against the ic implanted L1210 lymphoid leukemia in mice by change in […] at 500 mg/kg (treatment of 1qd schedule) dosage.
Experiment [6] concerns L1210. In words: Antitumor activity was determined against the ic implanted L1210 lymphoid leukemia in mice by range in survival days at 500 mg/kg (treatment of 1qd schedule) dosage; Range is 18-23.
Experiment [7] has as its system P388. Put plainly: Antitumor activity was determined against the ip implanted P388 leukemia in mice by percent median survival rate (treated/control) at 200 mg/kg (treatment of 1-5qd schedule) dosage; 23.0/11.0. The experiment is classed as functional, Mus musculus. To be noted: route intraperitoneal.
In experiment [8] the test system is P388. In words: Antitumor activity was determined against the ip implanted P388 leukemia in mice by 45-day survivors in mice at 200 mg/kg (treatment of 1-5qd schedule) dosage. The experiment is classed as functional, Mus musculus. To be noted: route intraperitoneal. The gist of the method:
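DBA/2J mice, 23-33 g, in groups of 6, were inoculated ip with 1×10^6 P388 cells on day 0. Dosing was ip from 24 h on the stated schedules, in 0.9% NaCl with 0.5% Tween-80 (sonicated solution or suspension). Survival was followed daily until death or 45 days. Median T/C was calculated from survivors per NCI protocols, with ILS = (T/C − 1) × 100.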

Experiment [9] has as its system P388. In words: Antitumor activity was determined against the ip implanted P388 leukemia in mice by range in survival days at 500 mg/kg (treatment of 1qd schedule) dosage; Range is 14-15. The experiment is classed as functional, Mus musculus. The following applies: route intraperitoneal.
Experiment [10] deals with L1210. In words: Antitumor activity was determined against the ip implanted L1210 leukemia in mice by range in survival days at 400 mg/kg (treatment of 1qd schedule) dosage; Range is 15-29. To be noted: route intraperitoneal. The experiment is classed as functional, Mus musculus. In short, it runs like this:
as §1

Experiment [11] relates to L1210. Put plainly: Antitumor activity was determined against the ip implanted L1210 leukemia in mice by 45-day survivors in mice at 100 mg/kg (treatment of 1-5qd schedule) dosage. In kind it is functional, Mus musculus. To be noted: route intraperitoneal. The gist of the method:
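DBA/2J mice in groups of 6 (wt 23-28 g) were inoculated ip with 1×10^6 L1210 cells on day 0. Dosing was ip from 24 h, in 0.9% NaCl with 0.5% Tween-80 (conjugates sonicated), across a range of doses. Mice were observed daily until death or 45 days. Median T/C was computed from survivors per NCI protocols, and ILS = (T/C − 1)×100.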

The test system of experiment [12] is P388. Put plainly: Antitumor activity was determined against the ip implanted P388 leukemia in mice by percent median survival rate (treated/control) at 67 mg/kg (treatment of 1,5,9qd schedule) dosage; 25.5/11.0. In kind it is functional, Mus musculus. To be noted: route intraperitoneal.
Experiment [13] concerns P388. Put plainly: Antitumor activity was determined against the ip implanted P388 leukemia in mice by range in survival days at 500 mg/kg (treatment of 1qd schedule) dosage; Range is 23->45. The following applies: route intraperitoneal. In kind it is functional, Mus musculus.
For experiment [14], the system named is L1210. In words: Antitumor activity was determined against the ip implanted L1210 leukemia in mice by range in survival days at 300 mg/kg (treatment of 1qd schedule) dosage; Range is 14->45. The experiment is classed as functional, Mus musculus. The following applies: route intraperitoneal. The gist of the method:
as §1

Experiment [15] concerns L1210. In words: Antitumor activity against ic implanted L1210 lymphoid leukemia in mice expressed as active dose range (1-5qd treatment schedule) required to produce increase in life span by >25% was determined; Range is 40-80. In kind it is functional, Mus musculus. In short, it runs like this: as §2
Experiment [16] concerns L1210. Put plainly: Antitumor activity against ic implanted L1210 lymphoid leukemia in mice expressed as active dose range (1 qd treatment schedule) required to produce increase in life span by >25% was determined; Range is 200-400. The experiment is classed as functional, Mus musculus. The gist of the method: as §2
For experiment [17], the system named is L1210. Put plainly: Antitumor activity against ip implanted L1210 leukemia in mice expressed as active dose range (1 qd treatment schedule) required to produce increase in life span by >25% was determined; Range is 50-400. The experiment is classed as functional, Mus musculus. The gist of the method: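 DBA/2J mice, groups of 6 (23-28 g), were inoculated ip with 1 × 10^6 L1210 cells on day 0. Dosing was ip from 24 h, in 0.9% NaCl with 0.5% Tween-80 (sonicated solution or suspension). Mice were observed daily until death or day 45. Median survival T/C followed NCI protocols, and ILS = (T/C − 1) × 100. Active range means doses giving ILS ≥25%; optimal dose means greatest ILS.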

Experiment [18] has as its system L1210. Put plainly: Antitumor activity was determined against the ic implanted L1210 lymphoid leukemia in mice by percent increase in life span at 300 mg/kg (1 qd treatment schedule) dosage. The experiment is classed as functional, Mus musculus. In short, it runs like this:
as §2

Experiment [19] has as its system P388. In words: Antitumor activity was determined against the ip implanted P388 leukemia in mice by range in survival days at 60 mg/kg (1-5qd treatment schedule) dosage; Range is 35->45. The experiment is classed as functional, Mus musculus. To be noted: route intraperitoneal.
Experiment [20] concerns P388. Put plainly: Antitumor activity was determined against the ip implanted P388 leukemia in mice by change in […] at 500 mg/kg (1 qd treatment schedule) dosage. The following applies: route intraperitoneal. The experiment is classed as functional, Mus musculus. In short, it runs like this: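 P388 leukemia, 1×10^6 cells implanted ip on day 0 into DBA/2J mice, groups of 6 (wt 23-33 g). Dosing ip started 24 h post-inoculation, vehicle 0.9% NaCl containing 0.5% Tween-80. Animals were observed daily until death or 45 days. Outputs were weight change, median survival T/C from survivors per NCI protocols, and %ILS = (T/C − 1) × 100.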

Consider `CCCCCCCCCCCCCCCCOCC(COP(=O)(O)OP(=O)(O)OC[C@H]1O[C@@H](n2ccc(N)nc2=O)[C@@H](O)[C@@H]1O)OC(=O)CCCCCCCCCCCCCCC` (mixture of isomers), for which the Range is on record as 21 in the experiment on L1210 [1], 14 with L1210 [2] and 18 with L1210 [6]. Further, the Active dose range in the experiment on L1210 [3] was found to be 40 mg/kg/day. The same compound displayed a T/C in the experiment on L1210 [4] of 25.5%. Also, the Survivors with P388 [5] is 6. For the same compound, in the experiment with L1210 (mouse), the Weight change is on record as -2.07 g mouse-1.
Regarding `Nc1ccn([C@@H]2O[C@H](CO)[C@@H](O)[C@@H]2O)c(=O)n1` [CYTARABINE], the T/C in the experiment with P388 [7] worked out at 23%. Further, in the experiment with P388 [8], the Survivors stood at 0. This compound also showed a Range with P388 [9] of 14.
For `CCCCCCCCCCCCCCCCCCOCC(COP(=O)(O)OP(=O)(O)OC[C@H]1O[C@@H](n2ccc(N)nc2=O)[C@@H](O)[C@@H]1O)OC(=O)CCCCCCCCCCCCCCC` (mixture of isomers), the figures for the Range in the experiment with L1210 [10] and in the experiment on P388 [13] were 15 and 23, respectively. Further, in the experiment on L1210 [11], the Survivors is 0. The T/C with P388 [12] is on record as 25.5%.
For the compound `CCCCCCCCCCCCCCCC(=O)OC[C@H](COP(=O)(O)OP(=O)(O)OC[C@H]1O[C@@H](n2ccc(N)nc2=O)[C@@H](O)[C@@H]1O)OC(=O)CCCCCCCCCCCCCCC`, the Range in the experiment with L1210 [14] turned out to be 14; with P388 [19] it was 35. Further, the Active dose range turned out to be 40 mg/kg/day in the experiment on L1210 [15], 200 mg/kg/day in the experiment with L1210 [16] and 50 mg/kg/day with L1210 [17]. In the experiment with L1210 [18], this compound returned an ILS of 200. This compound gave a Weight change in the experiment with P388 [20] of -0.07 g mouse-1.

The record behind these values is ChEMBL document CHEMBL1123247, “Nucleoside conjugates. 7. Synthesis and antitumor activity of 1-beta-D-arabinofuranosylcytosine conjugates of ether lipids” (J Med Chem, 1986).
